Assay results: ChEMBL document CHEMBL1135436, “Structure-activity relationships of the melanocortin tetrapeptide Ac-His-DPhe-Arg-Trp-NH(2) at the mouse melanocortin receptors. 1. Modifications at the His position” (J Med Chem, 2002)
Where a SMILES comes first, the peptide text is derived from it. [ ]: non-standard residue; d: D form. Tic = O=C(O)[C@@H]1Cc2ccccc2CN1; dTic = O=C(O)[C@H]1Cc2ccccc2CN1; 2Thi = N[C@@H](Cc1cccs1)C(=O)O

What was measured:
Melanocortin receptor 5 = Melanocortin receptor 5 (Mus musculus, UniProt P41149); assay: In vitro activation of mouse recombinant Melanocortin-5 receptor.
Method in brief: (§1)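 HEK-293 cells stably expressing the mouse receptor (calcium phosphate transfection, G418 1 mg/mL selection) were transfected with a CRE/β-galactosidase reporter. Lysates were read with ONPG at 37 °C (OD405), normalized to protein (OD595) and forskolin. EC50 came from nonlinear least-squares fitting, duplicate experiments in quadruplet.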

[1] = target: Melanocyte-stimulating hormone receptor (Mus musculus, UniProt Q01727); assay: In vitro activation of mouse recombinant Melanocortin-1 receptor.; method in brief: as §1
Melanocortin receptor 3 [2] = target: T1, Melanocortin receptor 3 (Mus musculus, UniProt P33033); assay: In vitro activation of mouse recombinant Melanocortin-3 receptor.; method in brief: as §1
Melanocortin receptor 4 = Melanocortin receptor 4 (Mus musculus, UniProt P56450); assay: In vitro activation of mouse recombinant Melanocortin-4 receptor.; method in brief: as §1
Melanocortin receptor 3 [3] = target: T1, Melanocortin receptor 3; assay: Agonist activity of compound in mouse Melanocortin-3 receptor (mMC3R); Slight agonist; assay type: functional
Method in brief: as §1, with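 “reporter. At 48 h they were stimulated for 6 h with peptide (10^-4–10^-12 M) or forskolin (10^-4 M) in DMEM with 0.1 mg/mL BSA and 0.1 mM IBMX.” for “reporter.”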

Melanocortin receptor 4, sequence (P56450 whole entry): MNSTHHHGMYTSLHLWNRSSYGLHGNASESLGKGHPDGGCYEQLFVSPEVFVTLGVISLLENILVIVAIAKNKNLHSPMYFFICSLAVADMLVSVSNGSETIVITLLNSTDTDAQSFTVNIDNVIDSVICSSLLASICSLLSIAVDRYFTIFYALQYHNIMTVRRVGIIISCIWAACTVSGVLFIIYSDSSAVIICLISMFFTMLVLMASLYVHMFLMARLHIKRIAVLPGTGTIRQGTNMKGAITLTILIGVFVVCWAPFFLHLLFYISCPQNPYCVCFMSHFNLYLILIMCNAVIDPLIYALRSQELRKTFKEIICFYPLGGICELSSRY
T1 sequence (P33033 whole entry): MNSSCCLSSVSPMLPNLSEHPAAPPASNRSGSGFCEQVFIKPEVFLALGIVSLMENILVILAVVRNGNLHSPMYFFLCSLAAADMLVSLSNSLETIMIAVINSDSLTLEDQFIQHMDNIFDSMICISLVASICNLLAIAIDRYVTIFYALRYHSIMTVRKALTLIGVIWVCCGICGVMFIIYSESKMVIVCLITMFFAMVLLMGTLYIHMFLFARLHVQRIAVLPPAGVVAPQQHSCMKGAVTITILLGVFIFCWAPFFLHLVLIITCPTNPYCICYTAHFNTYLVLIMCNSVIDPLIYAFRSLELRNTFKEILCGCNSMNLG
Melanocyte-stimulating hormone receptor, sequence (Q01727 whole entry): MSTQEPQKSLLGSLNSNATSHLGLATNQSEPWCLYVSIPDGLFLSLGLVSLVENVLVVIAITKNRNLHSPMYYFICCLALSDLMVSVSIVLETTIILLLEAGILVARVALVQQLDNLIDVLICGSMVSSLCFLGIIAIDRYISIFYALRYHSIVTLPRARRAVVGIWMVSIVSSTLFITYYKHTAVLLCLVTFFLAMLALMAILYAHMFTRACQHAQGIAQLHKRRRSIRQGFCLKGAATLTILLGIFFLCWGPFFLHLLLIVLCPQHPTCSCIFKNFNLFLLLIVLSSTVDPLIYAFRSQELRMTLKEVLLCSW
Melanocortin receptor 5, sequence (P41149 whole entry): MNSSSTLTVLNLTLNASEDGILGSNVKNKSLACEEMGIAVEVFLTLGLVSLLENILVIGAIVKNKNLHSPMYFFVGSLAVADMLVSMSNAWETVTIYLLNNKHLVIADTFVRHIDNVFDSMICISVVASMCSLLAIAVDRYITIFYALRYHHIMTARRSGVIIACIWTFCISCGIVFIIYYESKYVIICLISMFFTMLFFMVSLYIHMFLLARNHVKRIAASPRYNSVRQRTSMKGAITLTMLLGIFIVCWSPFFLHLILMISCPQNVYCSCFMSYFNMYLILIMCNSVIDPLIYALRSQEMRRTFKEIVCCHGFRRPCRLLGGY

Row | EC50 (Melanocortin receptor 5) [nM] | EC50 [1] [nM] | EC50 (Melanocortin receptor 3 [2]) [nM] | EC50 (Melanocortin receptor 4) [nM] | EC50 (Melanocortin receptor 3 [3]) | Compound
1 | 92.5 | 176 | 2270 | 128 |  | CC(=O)N[C@@H](Cc1ccncc1)C(=O)N[C@H](Cc1ccccc1)C(=O)N[C@@H](CCCN=C(N)N)C(=O)N[C@@H](Cc1c[nH]c2ccccc12)C(N)=O
2 | 400 | 1150 |  | 887 | Partial agonist | CC(=O)N[C@@H](Cc1cccnc1)C(=O)N[C@H](Cc1ccccc1)C(=O)N[C@@H](CCCN=C(N)N)C(=O)N[C@@H](Cc1c[nH]c2ccccc12)C(N)=O
3 | 143 | 503 | 11900 | 70.6 |  | CC(=O)N[C@@H](Cc1ccccc1)C(=O)N[C@H](Cc1ccccc1)C(=O)N[C@@H](CCCNC(=N)N)C(=O)N[C@@H](Cc1c[nH]c2ccccc12)C(N)=O
4 | 2240 | 7100 | > 100000 | 1500 |  | CC(=O)N[C@H](Cc1ccc2ccccc2c1)C(=O)N[C@H](Cc1ccccc1)C(=O)N[C@@H](CCCNC(=N)N)C(=O)N[C@@H](Cc1c[nH]c2ccccc12)C(N)=O
5 | 2980 | 11500 | > 100000 | 2170 |  | CC(=O)N[C@H](Cc1ccccc1)C(=O)N[C@H](Cc1ccccc1)C(=O)N[C@@H](CCCNC(=N)N)C(=O)N[C@@H](Cc1c[nH]c2ccccc12)C(N)=O
6 | 300 | 1800 | 9000 | 1000 |  | CC(=O)N[C@@H](C)C(=O)N[C@H](Cc1ccccc1)C(=O)N[C@@H](CCCN=C(N)N)C(=O)N[C@@H](Cc1c[nH]c2ccccc12)C(N)=O
7 | 381 | 4400 | 19800 | 211 |  | CC(=O)N[C@@H](Cc1csc2ccccc12)C(=O)N[C@H](Cc1ccccc1)C(=O)N[C@@H](CCCN=C(N)N)C(=O)N[C@@H](Cc1c[nH]c2ccccc12)C(N)=O
8 | 1260 | 6600 | > 100000 | 6200 |  | CC(=O)N[C@H](Cc1c[nH]c2ccccc12)C(=O)N[C@H](Cc1ccccc1)C(=O)N[C@@H](CCCNC(=N)N)C(=O)N[C@@H](Cc1c[nH]c2ccccc12)C(N)=O
9 | 507 | 5400 | 10300 | 528 |  | CC(=O)N[C@@H](Cc1c[nH]c2ccccc12)C(=O)N[C@H](Cc1ccccc1)C(=O)N[C@@H](CCCN=C(N)N)C(=O)N[C@@H](Cc1c[nH]c2ccccc12)C(N)=O
10 | 606 | 9500 | 14700 | 2900 |  | CC(=O)N[C@@H](Cc1ccc2ccccc2c1)C(=O)N[C@H](Cc1ccccc1)C(=O)N[C@@H](CCCN=C(N)N)C(=O)N[C@@H](Cc1c[nH]c2ccccc12)C(N)=O
11 | 138 |  |  | 506 |  | CC(=O)N[C@H](Cc1cnc[nH]1)C(=O)N[C@H](Cc1ccccc1)C(=O)N[C@@H](CCCNC(=N)N)C(=O)N[C@@H](Cc1c[nH]c2ccccc12)C(N)=O
12 | 2400 | 7730 |  | 714 |  | CC(=O)NC1(C(=O)N[C@H](Cc2ccccc2)C(=O)N[C@@H](CCCNC(=N)N)C(=O)N[C@@H](Cc2c[nH]c3ccccc23)C(N)=O)CCc2ccccc2C1 (stereo partly specified)
13 | 684 | 4250 | 15000 | 1500 |  | CC(=O)N1CCC[C@H]1C(=O)N[C@H](Cc1ccccc1)C(=O)N[C@@H](CCCN=C(N)N)C(=O)N[C@@H](Cc1c[nH]c2ccccc12)C(N)=O (Ac-P[dF]RW-NH2)
14 | 40.5 | 203 | 2950 | 91.2 |  | CC(=O)N[C@@H](Cc1cccs1)C(=O)N[C@H](Cc1ccccc1)C(=O)N[C@@H](CCCNC(=N)N)C(=O)N[C@@H](Cc1c[nH]c2ccccc12)C(N)=O (Ac-[2Thi][dF]RW-NH2)
15 | 369 | 2600 | 11800 | 2900 |  | CC(=O)N1Cc2ccccc2C[C@H]1C(=O)N[C@H](Cc1ccccc1)C(=O)N[C@@H](CCCNC(=N)N)C(=O)N[C@@H](Cc1c[nH]c2ccccc12)C(N)=O (Ac-[Tic][dF]RW-NH2)
16 | 12000 | 11300 | > 100000 | 11700 |  | CC(=O)N1Cc2ccccc2C[C@@H]1C(=O)N[C@H](Cc1ccccc1)C(=O)N[C@@H](CCCN=C(N)N)C(=O)N[C@@H](Cc1c[nH]c2ccccc12)C(N)=O (Ac-[dTic][dF]RW-NH2)
